Blank lines part the entries; values can stand above or below the compound they belong to. Activity calls are given as the source filed them. No cut-off for these calls is given here.
What was measured:
[1] = biological target: T1, Mineralocorticoid receptor (Homo sapiens, UniProt P08235); test: Displacement of [3H]-aldosterone from human mineralocorticoid receptor expressed in HEK293 cells; type: cell-based
T1 sequence (P08235 whole entry): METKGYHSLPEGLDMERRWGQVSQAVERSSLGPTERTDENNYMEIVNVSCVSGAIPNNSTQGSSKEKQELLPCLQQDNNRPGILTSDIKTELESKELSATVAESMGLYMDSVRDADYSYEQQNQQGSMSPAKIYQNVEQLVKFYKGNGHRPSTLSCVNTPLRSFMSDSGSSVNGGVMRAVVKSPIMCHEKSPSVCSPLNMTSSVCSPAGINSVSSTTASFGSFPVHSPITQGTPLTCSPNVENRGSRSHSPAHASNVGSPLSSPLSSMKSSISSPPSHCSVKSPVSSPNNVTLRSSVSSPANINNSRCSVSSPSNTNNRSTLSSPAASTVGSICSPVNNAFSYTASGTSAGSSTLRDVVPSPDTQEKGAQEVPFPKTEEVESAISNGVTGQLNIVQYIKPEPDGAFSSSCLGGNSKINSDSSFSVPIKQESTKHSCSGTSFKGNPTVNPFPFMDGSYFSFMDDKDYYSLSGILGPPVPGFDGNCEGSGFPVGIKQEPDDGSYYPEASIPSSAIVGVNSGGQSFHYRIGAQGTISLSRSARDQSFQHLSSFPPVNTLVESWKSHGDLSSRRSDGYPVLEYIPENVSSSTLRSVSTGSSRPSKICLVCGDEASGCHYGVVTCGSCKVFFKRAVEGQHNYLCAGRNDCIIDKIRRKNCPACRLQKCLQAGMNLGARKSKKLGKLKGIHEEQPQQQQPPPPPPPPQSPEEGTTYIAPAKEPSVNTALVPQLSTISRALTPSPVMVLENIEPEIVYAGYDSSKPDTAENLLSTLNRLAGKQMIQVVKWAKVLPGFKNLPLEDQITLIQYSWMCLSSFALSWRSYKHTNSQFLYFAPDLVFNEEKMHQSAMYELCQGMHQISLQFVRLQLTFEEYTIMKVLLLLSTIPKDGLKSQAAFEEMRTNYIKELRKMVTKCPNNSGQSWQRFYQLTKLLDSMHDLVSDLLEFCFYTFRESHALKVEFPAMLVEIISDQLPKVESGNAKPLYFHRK
Method in brief: (§1)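 Competition binding used lysates of HEK293 cells overexpressing the human receptor. The tracer was ³H-aldosterone for MR and ³H-methyltrienolone for PR. Competitor was tested from 0.01 nM to 10 μM. IC50 was converted to Ki by Cheng–Prusoff. Values are means of at least three experiments, each run in triplicate.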

[2] = Antiinflammatory activity in PMA-differentiated human U937 cells assessed as inhibition of LPS-induced TNFalpha production incubated for 60 mins prior to LPS challenge measured after 24 hrs; type: functional, cell-based; conditions: U-937
Method in brief: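 U-937 cells (100 000/well) were differentiated with 20 nM PMA overnight at 37 °C, then refed with PMA-free medium. Cells were pretreated with compound for 60 min, then stimulated with LPS (stock 400 ng/mL) for 24 h at 37 °C. Secreted TNFα was measured by EIA/RIA. Ten-point half-log dilutions were used, each concentration in triplicate.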

[3] = biological target: T2, Glucocorticoid receptor (Homo sapiens) (UniProt P04150); test: Transactivation of human glucocorticoid receptor expressed in HEK293 cells at 10 uM after 24 hrs by luciferase reporter gene assay relative to control; type: cell-based
T2 sequence (whole entry): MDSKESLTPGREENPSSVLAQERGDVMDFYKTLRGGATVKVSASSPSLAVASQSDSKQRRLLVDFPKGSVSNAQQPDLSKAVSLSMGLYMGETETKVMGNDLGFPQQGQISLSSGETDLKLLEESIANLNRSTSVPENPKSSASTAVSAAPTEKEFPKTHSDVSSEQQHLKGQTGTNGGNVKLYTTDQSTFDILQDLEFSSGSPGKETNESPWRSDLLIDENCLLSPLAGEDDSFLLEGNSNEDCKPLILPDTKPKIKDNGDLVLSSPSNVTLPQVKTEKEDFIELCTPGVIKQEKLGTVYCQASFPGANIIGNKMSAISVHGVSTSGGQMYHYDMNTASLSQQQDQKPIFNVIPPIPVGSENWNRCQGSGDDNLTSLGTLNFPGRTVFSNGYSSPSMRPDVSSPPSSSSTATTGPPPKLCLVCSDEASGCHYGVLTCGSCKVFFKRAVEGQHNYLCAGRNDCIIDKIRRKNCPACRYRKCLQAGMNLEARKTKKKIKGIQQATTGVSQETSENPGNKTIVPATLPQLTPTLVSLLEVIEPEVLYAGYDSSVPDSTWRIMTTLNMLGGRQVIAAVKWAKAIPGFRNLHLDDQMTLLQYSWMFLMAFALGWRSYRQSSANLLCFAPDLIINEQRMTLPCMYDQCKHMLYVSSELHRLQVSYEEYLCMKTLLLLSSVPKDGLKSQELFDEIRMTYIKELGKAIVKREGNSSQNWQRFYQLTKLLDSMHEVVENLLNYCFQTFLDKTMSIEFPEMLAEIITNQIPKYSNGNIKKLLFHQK
Method in brief: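 HEK293 cells were transfected in DMEM with 5% charcoal-stripped FBS, using a CMV-hGR plasmid and a luciferase reporter driven by 2×GRE plus the TK promoter. After overnight incubation, cells were replated and exposed to compound for 24 h, then lysed for luciferase readout.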

Rattus norvegicus [4] = test: Antiinflammatory activity in po dosed Sprague-Dawley rat assessed as inhibition of carrageenan-induced IL-1beta secretion incubated for 2 hrs prior to carrageenan challenge measured after 5 hrs by ELISA; type: functional
Method in brief: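 Male Sprague-Dawley rats (n = 5/group) were dosed at t = 0, and carrageenan was injected into the rear footpad at 2 h. At 5 h the animals were euthanised and the hindpaws weighed to measure edema. Paw exudate was assayed for IL-1β by ELISA.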

[5] = Antiinflammatory activity in human CCD-39SK cells assessed as inhibition of IL-1beta-induced IL-6 production incubated for 60 mins prior to IL-1beta induction measured after 24 hrs; type: functional, cell-based
Method in brief: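 CCD-39SK fibroblasts (20 000/well) were grown in MEM with 2% charcoal/dextran-treated FBS. Cells were pretreated with compound for 60 min, then stimulated with rhIL-1β (1 ng/mL final) for 24 h at 37 °C. IL-6 in clarified supernatant was measured. […] Ten-point half-log dilutions were used, each in triplicate.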

Rattus norvegicus [6] = test: Antiinflammatory activity in po dosed Sprague-Dawley rat assessed as inhibition of carrageenan-induced paw edema incubated for 2 hrs prior to carrageenan challenge measured after 5 hrs […]; type: functional
Rattus norvegicus [7] = test: Antiinflammatory activity in Lewis rat collagen-induced arthritis model assessed as reduction in ankle diameter at 10 mg/kg, po administered for 15 days measured during compound dosing; type: functional, organism-based; parameters: dose 10 mg/kg
Method in brief: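 Female Lewis rats received collagen injected at the tail base, and disease developed over 14 d. Responding rats (groups of n = 10) were then dosed orally once daily for the next 15 d. Ankle/paw diameter was measured throughout the live phase and summarised as AUC. Hindpaw histology was scored blind from 0 (normal) to 5 (vehicle-level). Statistics used Student's t test vs vehicle, p < 0.01.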

Glucocorticoid receptor = biological target: T3, Glucocorticoid receptor (Homo sapiens, UniProt P04150); test: Displacement of [3H]-dexamethasone from human glucocorticoid receptor expressed in HEK293 cells; type: cell-based
T3 sequence (P04150 whole entry): T2 sequence (whole entry)

Progesterone receptor = biological target: T4, Progesterone receptor (Homo sapiens, UniProt P06401); test: Displacement of [3H]-methyltrienolone from human progesterone receptor expressed in HEK293 cells; type: cell-based; method in brief: as §1
T4 sequence (P06401 whole entry): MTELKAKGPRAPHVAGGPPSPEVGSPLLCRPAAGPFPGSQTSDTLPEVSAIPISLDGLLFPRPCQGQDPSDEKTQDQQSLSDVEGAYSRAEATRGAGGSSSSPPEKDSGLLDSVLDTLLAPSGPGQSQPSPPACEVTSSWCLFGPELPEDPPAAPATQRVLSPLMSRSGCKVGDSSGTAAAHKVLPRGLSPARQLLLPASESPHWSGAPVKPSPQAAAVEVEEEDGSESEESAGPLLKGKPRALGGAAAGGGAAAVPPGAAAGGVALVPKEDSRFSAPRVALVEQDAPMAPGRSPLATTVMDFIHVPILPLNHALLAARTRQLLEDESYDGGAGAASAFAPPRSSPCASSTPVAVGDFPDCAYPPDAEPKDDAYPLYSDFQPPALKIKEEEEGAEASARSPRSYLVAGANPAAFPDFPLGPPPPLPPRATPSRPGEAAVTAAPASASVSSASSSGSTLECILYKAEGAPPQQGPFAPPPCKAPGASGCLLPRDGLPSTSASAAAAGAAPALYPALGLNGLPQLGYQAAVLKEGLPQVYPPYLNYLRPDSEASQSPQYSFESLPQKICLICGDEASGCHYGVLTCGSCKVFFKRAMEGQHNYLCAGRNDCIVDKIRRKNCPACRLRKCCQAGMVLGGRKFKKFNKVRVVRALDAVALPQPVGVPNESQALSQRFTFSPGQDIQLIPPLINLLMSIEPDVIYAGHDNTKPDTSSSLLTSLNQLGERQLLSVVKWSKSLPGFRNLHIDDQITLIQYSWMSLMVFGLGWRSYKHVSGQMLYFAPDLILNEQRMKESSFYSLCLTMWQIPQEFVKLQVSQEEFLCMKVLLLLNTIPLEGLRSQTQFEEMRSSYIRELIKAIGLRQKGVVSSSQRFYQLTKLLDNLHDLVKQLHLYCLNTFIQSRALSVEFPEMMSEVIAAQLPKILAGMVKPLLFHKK

Structure (SMILES): C[C@]12C=CC(=O)C=C1CC[C@@H]1[C@@H]2[C@@H](O)C[C@@]2(C)[C@H]1CC[C@]2(O)C(=O)CO [PREDNISOLONE]
- Ki [1]: 0.29 nM
- IC50 [2]: 8.2 nM
- Efficacy [3]: 114%
- ED50 (Rattus norvegicus [4]): 0.31 mg/kg
- IC50 [5]: 7.26 nM
- ED50 (Rattus norvegicus [6]): 7.6 mg/kg
- Activity (Rattus norvegicus [7]): Active

Structure (SMILES): C[C@@H]1C[C@H]2[C@@H]3CCC4=CC(=O)C=C[C@]4(C)[C@@]3(F)[C@@H](O)C[C@]2(C)[C@@]1(O)C(=O)CO [DEXAMETHASONE]
- Ki (Progesterone receptor): 561 nM

Structure (SMILES): C(=C1c2ccccc2CCc2ccccc21)c1ccccc1
- Ki (Glucocorticoid receptor): > 100 nM

Structure (SMILES): CS(=O)(=O)Nc1ccccc1C=C1c2ccccc2CCc2ccccc21
- Ki (Glucocorticoid receptor): > 100 nM

Next, values leading:

- Ki (Glucocorticoid receptor): > 100 nM
Structure (SMILES): Nc1cccc(C=C2c3ccccc3CCc3ccccc32)c1

- Ki (Glucocorticoid receptor): > 100 nM
Structure (SMILES): CNS(=O)(=O)c1cccc(C=C2c3ccccc3CCc3ccccc32)c1

- Ki (Glucocorticoid receptor): > 100 nM
Structure (SMILES): CCOc1cccc2c1/C(=C(/CC)c1cccc(N(CC)S(C)(=O)=O)c1)c1ccccc1OC2

- Ki (Glucocorticoid receptor): > 100 nM
Structure (SMILES): CS(=O)(=O)Nc1ccc(C=C2c3ccccc3CCc3ccccc32)cc1
